The list is not random: actives were taken first. Their share in the collection is about 1.8%.
NPY1 pot ag – NPY-Y1 receptor potentiators or agonists, primary screen, cell-based | activation, % at 3.6 µM | NPY-Y1 expressing cells, potentiator/agonist activation | 0.37% of 220,000 active | Neuropeptide Y receptor type 1 (Homo sapiens), P25929; in the data active = activation above about 33%, passing the limit was not always enough;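 also: cells stimulated with NPY at EC10 then isoproterenol at EC100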
Target sequence (P25929 whole entry, looked up): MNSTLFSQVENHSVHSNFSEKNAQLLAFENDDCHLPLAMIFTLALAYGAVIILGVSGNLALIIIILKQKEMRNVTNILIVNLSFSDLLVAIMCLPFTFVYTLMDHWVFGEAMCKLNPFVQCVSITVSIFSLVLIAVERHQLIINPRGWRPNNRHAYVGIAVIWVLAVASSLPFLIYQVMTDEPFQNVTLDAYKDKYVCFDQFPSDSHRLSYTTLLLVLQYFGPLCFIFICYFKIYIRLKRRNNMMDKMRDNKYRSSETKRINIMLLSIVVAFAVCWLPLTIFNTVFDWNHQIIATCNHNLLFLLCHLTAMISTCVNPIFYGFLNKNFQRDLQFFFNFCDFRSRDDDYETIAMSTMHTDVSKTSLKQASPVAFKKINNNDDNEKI
NPY-Y2 PAM-ag – NPY-Y2 potentiators or agonists, primary screen, cell-based; 0.45% of 220,000 active; activation, % at 3.6 µM; Neuropeptide Y receptor type 2 (Homo sapiens), P49146; AID 1359, 2008; cells expressing NPY-Y2, potentiator/agonist read-out; in the data active = activation above about 27%;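 also: cells stimulated with NPY near EC25 plus isoproterenol at EC100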
NPY Y2 blocker – NPY-Y2 receptor antagonists, primary screen, cell-based. Neuropeptide Y receptor type 2 (Homo sapiens), P49146. AID 793, 2007. 0.99% of 140,000 active. inhibition, % at 2.7 µM. NPY-Y2 expressing cells, antagonist mode; in the data active = inhibition above about 17%
NPY Y1 blocker – NPY-Y1 receptor antagonists, primary screen, cell-based | Neuropeptide Y receptor type 1 (Homo sapiens), P25929 | HEK293-CNG Y1 cells, membrane potential fluorescence; NPY at EC95, then isoproterenol | inhibition, % at 3.6 µM | 1% of 200,000 active;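 active = inhibition above the campaign mean inhibition of all tested compounds plus 3 SD, cut at about 20% in these data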
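Benchmarks – high control isoproterenol alone, low control NPY with isoproterenol · Material – HEK293 Y1/CNG channel cell line · Times – dye 3 h, compound 60 min room temperature, stimulation 45 min · Probe or stimulus – NPY (25 nM), isoproterenol (1 µM), Ro 20-1724 (25 µM) · Evaluation – % inhibition of NPY effect · Signal – fluorescence, membrane potential probe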
Numbers stand for hits; 0 = inactive; - = no result shown.

SMILES	NPY1 pot ag	NPY-Y2 PAM-ag	NPY Y2 blocker	NPY Y1 blocker
COc1ccc(N2CCN(S(=O)(=O)c3cnc[nH]3)CC2)cc1	0	0	-	-
Cc1ccc(CS(=O)(=O)c2ccc(C(=O)N3CCN(c4ccccn4)CC3)cc2[N+](=O)[O-])cc1	0	0	-	20.2
COc1ccc(-n2nnc3c(=O)n(Cc4cc(C)ccc4C)cnc32)cc1	0	0	0	0
COC(=O)C(Cc1ccc(O)cc1)NC(=O)C12CC3CC(CC(C3)C1)C2 (centres undefined)	50.8	63.1	-	0
COC(=O)Nc1nc(-c2ccccc2)c(C(=O)c2ccccc2)s1	0	0	0	29.5
O=C(CCc1ccccc1)Nc1ccccc1F	0	0	0	0
CCC(CO)N=C1CC(C)(C)CC(=O)/C1=C(/O)CCCN1C(=O)c2ccccc2C1=O (centres undefined)	0	0	-	0
COc1ccc(Cn2c(SCc3cc(C)ccc3C)nc3cc(OC)c(OC)cc3c2=N)cc1	0	0	55	47
O=C(/C(=C\c1ccccc1)c1nc2ccccc2[nH]1)c1ccc(Cl)cc1	0	0	0	0
CCOc1ccc2nc(NS(=O)(=O)Cc3ccccc3)sc2c1	0	0	20	23
CCOc1cc(S(=O)(=O)Nc2ccc(Cl)cn2)ccc1F	0	0	0	0
Cn1c(=O)c([N+](=O)[O-])c(N2CCN(Cc3ccc4c(c3)OCO4)CC2)c2ccccc21	0	0	-	-
O=C(OCc1nnc(-c2ccccc2)o1)c1ccc2c(c1)OCCO2	0	0	19.8	0
N#Cc1nc(-c2ccco2)oc1N1CCN(c2ccccc2)CC1	0	0	0	26.1
CC(C)(C)NCC(O)COCc1ccc(Cl)cc1 (centres undefined)	73	68	0	0
COc1ccc(/C=C(/NC(=O)c2ccccc2)c2nc3ccccc3[nH]2)cc1OC	0	0	0	0
Clc1ccc2c(c1)C(c1cccs1)=NNC(c1cccnc1)=N2	0	0	0	0
Cc1ccc(N(CC(=O)NCCc2ccc(F)cc2)S(=O)(=O)c2ccc(Cl)c([N+](=O)[O-])c2)c(C)c1	68	39	0	0
O=C(/C(=C/c1ccc(Cl)cc1)c1nc2ccccc2[nH]1)c1cccs1	0	0	46	23
CC(=O)NC(NC(=S)Nc1ccc(N=Nc2ccccc2)cc1)C(Cl)(Cl)Cl (centres undefined)	45.6	0	0	0
c1coc(Cn2nnnc2CN2CCN(C3CCCC3)CC2)c1	0	0	0	0
O=C(Nc1ccc(F)cc1)Nc1cc(OCC(F)(F)F)cc(OCC(F)(F)F)c1	66	54	0	0
O=C(c1cnn(C(=O)c2cccc(S(=O)(=O)N3CCOCC3)c2)c1)c1ccccc1O	0	0	-	0
CC(C)OC(=O)CSc1nc(-c2ccc(F)cc2)cc(C(F)(F)F)n1	0	0	25	28
Cc1ccc2cc3cc(C(=O)NCCCN4CCCCCC4)oc3nc2c1	0	0	0	0
SMILES	NPY1 pot ag	NPY-Y2 PAM-ag	NPY Y2 blocker	NPY Y1 blocker
COC(=O)/C(=N/Nc1ccc(C)cc1)N1CCCc2ccccc21	0	0	19	29
CC1CCN(c2nnc(-c3ccccc3)c3ccccc23)CC1	0	0	-	0
COc1ccc(C(=O)NNC(=O)CSc2nnc(C)n2CC2CCCO2)cc1 (centres undefined)	0	0	-	0
Cc1ccccc1C(=O)N1CCN(c2ccc(NC(=O)c3ccc4c(c3)OCO4)cc2)CC1	45	56	-	0
COc1ccc2c(c1)sc(N)[n+]2Cc1cc(C)cc2cccnc12	0	0	47.7	49.1
COc1ccc(/C=N/NC(=O)C(Cc2c[nH]c3ccccc23)NC(=O)OCC(C)C)cc1[N+](=O)[O-] (centres undefined)	0	0	33	35
CCCCn1c(=N)n(CC(O)COc2ccc(C)cc2)c2ccccc21 (centres undefined)	0	0	47	61
CC(=O)c1ccc(N2CCN(C(=O)C3CCCN(S(=O)(=O)c4c(C)[nH]c(=O)[nH]c4=O)C3)CC2)cc1 (centres undefined)	0	0	-	0
COc1ccc(CCN(Cc2cccs2)S(=O)(=O)c2ccc(S(=O)(=O)N3CCCCCC3)cc2)cc1OC	0	0	0	0
COc1ccc(CCNC(=O)c2ccc3ccccc3n2)cc1OC	0	0	-	20.1
CC(C)c1nc(SCC(=O)c2ccccc2)c2c(=O)n(C)c(=O)n(C)c2n1	0	0	0	0
O=c1oc(-c2ccc(Br)o2)nc2ccccc12	0	0	0	0
COC(=O)c1c(CSc2ccc(C)c(C)c2)noc1C(=O)NCc1ccc(OC)cc1	0	0	22	23
O=C(NC1CCCCC1)C(c1ccc(O)c(O)c1)N(C(=O)Cn1nnc2ccccc21)c1cccc(O)c1 (centres undefined)	0	0	-	0
Fc1ccc(CN2C3=NCCN3c3ccccc32)cc1	0	0	-	-
COc1ccc(Cn2c(SCc3ccc(C)cc3)nc3cc(OC)c(OC)cc3c2=N)cc1Cl	0	0	25	34
Cc1noc(C)c1CSc1nc2ccccc2c(=O)n1-c1ccc(Cl)cc1	0	0	32.2	27.5
CC(NS(=O)(=O)c1cccc(Cl)c1)C(=O)Nc1ccc(-c2nc3ccccc3s2)cc1 (centres undefined)	54.6	0	0	0
COc1ccc(NC(=S)N2CCC(C(O)(c3ccccc3)c3ccccc3)CC2)cc1	0	0	0	0
O=c1cc(CN2CCC3(CC2)OCCO3)c2c(ccc3ccccc32)o1	0	0	0	0
COc1ccc(-c2nnc(N3CCCCC3)c3ccccc23)cc1	0	0	0	0
CCOCC(=O)N(CC)Cc1ccccc1	0	0	-	0
O=C(NC(=S)N1CCc2ccccc21)c1ccccc1Br	0	0	0	0
COc1ccc(S(=O)(=O)Nc2cccc(Cl)c2)cc1OC	68	58	0	0
COC(=O)[C@@H]1C(c2c(OC)cc(OC)cc2OC)=NO[C@H]1C(=O)OC	55.9	42.1	0	0
SMILES	NPY1 pot ag	NPY-Y2 PAM-ag	NPY Y2 blocker	NPY Y1 blocker
COc1ccc(C(=O)NCCCc2nc3ccccc3n2Cc2cc(C)ccc2C)cc1OC	0	0	0	0
COc1ccc(C(C(=O)NC2CCCC2)N(Cc2ccccc2)C(=O)c2nsc(Cl)c2Cl)cc1 (centres undefined)	0	0	27.6	36.1
Cc1cc(C[n+]2ncsc2N)c2ncccc2c1	0	0	-	-
CCCCNC(=S)NNC(=O)c1ccco1	0	0	0	0
COc1ccccc1-c1cc(C(F)(F)F)n2ncc(S(=O)(=O)c3ccccc3)c2n1	0	0	0	0
OCCC1CN(Cc2cccn2-c2ccccn2)CCN1C1CCCC1 (centres undefined)	0	0	-	0

Compound activity (PubChem)
